The source made the active and inactive calls. The calls are words filed in the database; no cut-off is given here.
Key:
[1] = biological target: Phosphatidylinositol 4,5-bisphosphate 3-kinase catalytic subunit alpha isoform (Homo sapiens, UniProt P42336); test: Inhibition of PI3Kalpha (unknown origin) using PIP2 as substrate measured after 1 hr by ADP-glo plus luminescence assay
[2] = biological target: Poly [ADP-ribose] polymerase 1 (Homo sapiens, UniProt P09874); test: Inhibition of recombinant human PARP1 using histone as substrate after 1 hr in presence of biotinylated NAD+ by ELISA
Chain of Poly [ADP-ribose] polymerase 1 (P09874 whole entry): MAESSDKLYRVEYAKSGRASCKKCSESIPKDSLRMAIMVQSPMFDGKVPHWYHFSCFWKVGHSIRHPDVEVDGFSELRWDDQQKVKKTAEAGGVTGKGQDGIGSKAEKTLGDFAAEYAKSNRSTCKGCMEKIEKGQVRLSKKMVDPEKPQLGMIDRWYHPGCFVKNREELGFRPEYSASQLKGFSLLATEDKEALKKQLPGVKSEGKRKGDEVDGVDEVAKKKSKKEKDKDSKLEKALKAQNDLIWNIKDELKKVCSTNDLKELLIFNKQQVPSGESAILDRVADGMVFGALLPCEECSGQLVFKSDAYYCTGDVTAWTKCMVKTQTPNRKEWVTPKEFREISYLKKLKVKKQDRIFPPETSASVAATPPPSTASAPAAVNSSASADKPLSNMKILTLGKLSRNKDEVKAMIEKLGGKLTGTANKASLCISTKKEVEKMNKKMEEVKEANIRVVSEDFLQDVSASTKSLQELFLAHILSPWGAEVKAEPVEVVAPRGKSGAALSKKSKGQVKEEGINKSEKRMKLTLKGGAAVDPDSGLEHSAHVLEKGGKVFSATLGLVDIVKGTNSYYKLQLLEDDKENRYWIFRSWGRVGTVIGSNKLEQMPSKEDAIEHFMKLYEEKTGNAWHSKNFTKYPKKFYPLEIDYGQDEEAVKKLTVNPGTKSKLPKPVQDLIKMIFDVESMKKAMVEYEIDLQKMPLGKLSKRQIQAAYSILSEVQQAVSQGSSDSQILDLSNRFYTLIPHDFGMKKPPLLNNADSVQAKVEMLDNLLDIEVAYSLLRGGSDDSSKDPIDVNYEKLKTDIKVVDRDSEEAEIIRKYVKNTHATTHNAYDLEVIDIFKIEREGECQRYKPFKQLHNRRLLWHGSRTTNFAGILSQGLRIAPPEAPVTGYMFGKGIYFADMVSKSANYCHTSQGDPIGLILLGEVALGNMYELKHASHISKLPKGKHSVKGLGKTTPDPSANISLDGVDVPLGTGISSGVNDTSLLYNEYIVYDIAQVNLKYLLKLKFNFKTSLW

MDA-MB-468 [3] = test: Inhibition of PI3K in human MDA-MB-468 cells assessed as increase in gammaH2AX foci formation at 1 uM measured after 72 hrs by DAPI staining based immunofluorescence microscopic analysis; type: cell-based
Procedure, shortened: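 MDA-MB-468 cells on coverslips given drugs for 72 h. Fixed in 3% formaldehyde, permeabilized with 0.1% Triton X-100, blocked in 10% FBS/PBS, then rabbit anti-γH2AX (Ser139) overnight at 4 °C. Secondary antibody and DAPI stain followed. About 200 cells scored for foci; a cell was positive with more than 5 foci. Three independent experiments.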

MDA-MB-468 [4] = test: Antitumor activity against human MDA-MB-468 cells xenografted in BALB/c mouse assessed as tumor growth inhibition at 50 mg/kg, ip administered every 2 days for 34 days and measured at 2 days interval during compound dosing relative to control; type: functional; details: MDA-MB-468, ip, read-out: TGI
MDA-MB-468 [5] = test: Induction of apoptosis in human MDA-MB-468 cells assessed as early apoptotic cells at 1 uM measured after 72 hrs by Annexin V-FITC/propidium iodide staining based flow cytometry (reference value: 3.88%); type: functional
MDA-MB-468 [6] = test: Inhibition of PI3K in human MDA-MB-468 cells assessed as reduction in BRCA2 mRNA level at 1 uM by Trizol reagent-based RT-PCR analysis; type: cell-based
Procedure, shortened: (§1)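 Total RNA from treated MDA-MB-468 cells extracted with TRIzol. BRCA1 or BRCA2 mRNA quantified by real-time PCR with GAPDH as internal control. Results given as fold change relative to the internal control. Mean ± SD of three independent experiments.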

MDA-MB-468 [7] = test: Inhibition of PI3K in human MDA-MB-468 cells assessed as reduction in RAD51 foci formation at 1 uM measured after 72 hrs by DAPI staining based immunofluorescence microscopic analysis; type: cell-based
Procedure, shortened: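 RAD51 foci in MDA-MB-468 cells on coverslips after 72 h drug exposure. Cells fixed (3% formaldehyde), permeabilized (0.1% Triton X-100), blocked in 10% FBS/PBS, incubated overnight at 4 °C with rabbit anti-RAD51 polyclonal, then secondary antibody plus DAPI. Foci and percent positive cells (>5 foci per cell) counted from about 200 cells. Mean ± SD of three independent experiments.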

MDA-MB-468 [8] = test: Induction of DNA damage in human MDA-MB-468 cells at 1 uM measured after 72 hrs by comet assay; type: functional, cell-based
Procedure, shortened: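 MDA-MB-468 cells treated for 72 h, harvested and run in a neutral comet assay. Ethidium bromide staining after electrophoresis. About 200 cell images per group analysed with CASP. DNA damage scored as tail intensity (percentage DNA in tail) and olive tail moment. Mean ± SD of three independent experiments.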

MDA-MB-468 [9] = test: Antiproliferative activity against human MDA-MB-468 cells measured after 7 days by Celltiter-glo assay; type: functional, cell-based; details: MDA-MB-468, 168 h
Procedure, shortened: (§2)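 Cells maintained in RPMI1640 with 10% FBS at 37 °C, 5% CO2. Seeded the day before dosing, grown 12 h, then exposed to graded compound concentrations for 7 days. CellTiter-Glo reagent added, 10 min at room temperature, luminescence read. Inhibition % = (1-(RLU compound - RLU blank)/(RLU DMSO - RLU blank))×100. IC50 from nonlinear regression, normalized dose-response fit.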

MDA-MB-468 [10] = test: Induction of apoptosis in human MDA-MB-468 cells assessed as necrotic cells at 1 uM measured after 72 hrs by Annexin V-FITC/propidium iodide staining based flow cytometry (reference value: 0.13%); type: functional
HCC1937 = test: Antiproliferative activity against human HCC1937 cells measured after 7 days by Celltiter-glo assay; type: functional, cell-based; details: HCC1937, 168 h; procedure, shortened: as §2
MDA-MB-231 = test: Antiproliferative activity against human MDA-MB-231 cells measured after 7 days by Celltiter-glo assay; type: functional, cell-based; details: MDA-MB-231, 168 h; procedure, shortened: as §2
[11] = Toxicity in BALB/c mouse xenografted with human MDA-MB-468 cells assessed as mortality at 50 mg/kg, ip administered every 2 days for 34 days; type: organism-based; details: in vivo
Procedure, shortened: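 Nude mice bearing subcutaneous right-flank MDA-MB-468 tumours (2 × 10^6 exponential-phase cells implanted). Randomised at about 100 mm³ tumour volume; 6 mice per group. Dosed ip every 2 days for 34 days. Vehicle controls received PBS with 5% DMSO. Body weight and tumour size recorded every 2 days; tumour volume calculated as ab²/2 from caliper diameters.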

MDA-MB-468 [12] = test: Activation of ERK in human MDA-MB-468 cells assessed as increase in ERK autophosphorylation at T202 residue at 1 uM measured after 6 to 72 hrs by Western blot analysis; type: cell-based
Procedure, shortened: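 MDA-MB-468 cells seeded in six-well plates, incubated overnight, then treated for 6 h, with 1‰ (v/v) DMSO medium as control. Lysates cleared at 4 °C, protein quantified by BCA, resolved by 8-12% SDS-PAGE and transferred to PVDF. Membranes blocked in 5% BSA/TBST, probed with primary antibodies (pERK-Thr202, total ERK, cleaved PARP, β-actin) and HRP secondary. ECL detection, band densitometry.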

MDA-MB-468 [13] = test: Induction of apoptosis in human MDA-MB-468 cells assessed as viable cells at 1 uM measured after 72 hrs by Annexin V-FITC/propidium iodide staining based flow cytometry (reference value: 95.2%); type: functional; details: MDA-MB-468, 72 h, read-out: Activity
MDA-MB-468 [14] = test: Inhibition of PI3K in human MDA-MB-468 cells assessed as reduction in pS6 phosphorylation at S240 residue at 1 uM measured after 6 to 72 hrs by Western blot analysis; type: cell-based
Procedure, shortened: (§3)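 MDA-MB-468 cells seeded overnight, then exposed for 6 h; control medium contained 1‰ DMSO. Lysates run on 8–12% SDS-PAGE and transferred to PVDF. Blots blocked in 5% BSA/TBST and probed for pAKT-Ser473/total AKT or pS6-Ser240/total S6, with β-actin as loading control. HRP secondary with ECL detection; bands quantified by densitometry. Three independent experiments.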

MDA-MB-468 [15] = test: Induction of apoptosis in human MDA-MB-468 cells assessed as late apoptotic cells at 1 uM measured after 72 hrs by Annexin V-FITC/propidium iodide staining based flow cytometry (reference value: 0.78%); type: functional
MDA-MB-468 [16] = test: Inhibition of PI3K in human MDA-MB-468 cells assessed as reduction in AKT phosphorylation at S473 residue at 1 uM measured after 6 to 72 hrs by Western blot analysis; type: cell-based; procedure, shortened: as §3
MDA-MB-468 [17] = test: Induction of apoptosis in human MDA-MB-468 cells assessed as increase in cleaved PARP level at 1 uM […] by Western blot analysis; type: functional, cell-based
MDA-MB-468 [18] = test: Inhibition of PI3K in human MDA-MB-468 cells assessed as reduction in BRCA1 mRNA level at 1 uM by Trizol reagent-based RT-PCR analysis; type: cell-based; procedure, shortened: as §1
HCT-116 = test: Antiproliferative activity against human HCT116 cells measured after 7 days by Celltiter-glo assay; type: functional, cell-based; details: HCT-116, 168 h; procedure, shortened: as §2
Homo sapiens = organism: Homo sapiens; test: Selectivity ratio of IC50 for recombinant human PARP1 to IC50 for PI3Kalpha (unknown origin)

Chain of Phosphatidylinositol 4,5-bisphosphate 3-kinase catalytic subunit alpha isoform (P42336 whole entry, canonical isoform): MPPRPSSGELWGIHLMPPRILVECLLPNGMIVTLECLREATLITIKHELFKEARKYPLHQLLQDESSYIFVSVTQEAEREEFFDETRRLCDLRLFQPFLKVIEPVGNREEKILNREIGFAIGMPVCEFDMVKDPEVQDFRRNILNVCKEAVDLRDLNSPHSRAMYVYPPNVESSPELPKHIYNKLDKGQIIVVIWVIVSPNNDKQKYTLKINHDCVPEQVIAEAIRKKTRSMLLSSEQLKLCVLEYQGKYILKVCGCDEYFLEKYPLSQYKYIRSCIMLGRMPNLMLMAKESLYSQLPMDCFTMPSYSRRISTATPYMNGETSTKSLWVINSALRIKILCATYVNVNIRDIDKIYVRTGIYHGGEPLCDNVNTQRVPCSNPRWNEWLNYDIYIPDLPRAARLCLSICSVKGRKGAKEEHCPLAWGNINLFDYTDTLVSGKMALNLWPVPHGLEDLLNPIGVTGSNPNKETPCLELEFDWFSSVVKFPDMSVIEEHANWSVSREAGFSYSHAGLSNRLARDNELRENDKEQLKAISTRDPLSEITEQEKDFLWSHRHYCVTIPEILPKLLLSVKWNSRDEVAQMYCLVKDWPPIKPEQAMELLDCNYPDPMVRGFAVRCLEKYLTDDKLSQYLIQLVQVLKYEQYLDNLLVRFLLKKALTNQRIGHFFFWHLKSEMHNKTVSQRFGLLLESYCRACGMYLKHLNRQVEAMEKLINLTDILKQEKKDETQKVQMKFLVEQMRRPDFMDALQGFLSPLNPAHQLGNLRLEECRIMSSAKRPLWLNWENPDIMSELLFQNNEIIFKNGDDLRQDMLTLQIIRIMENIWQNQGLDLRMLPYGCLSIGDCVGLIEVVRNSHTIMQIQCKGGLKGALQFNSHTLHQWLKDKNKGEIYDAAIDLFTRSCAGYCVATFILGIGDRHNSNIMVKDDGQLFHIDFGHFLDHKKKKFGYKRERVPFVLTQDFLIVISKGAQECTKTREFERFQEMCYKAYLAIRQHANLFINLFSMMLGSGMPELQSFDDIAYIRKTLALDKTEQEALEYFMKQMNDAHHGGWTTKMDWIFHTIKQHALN

O=C(c1cc(Cc2n[nH]c(=O)c3ccccc23)ccc1F)N1CCc2c(nc(-c3cccc4[nH]ncc34)nc2N2CCOCC2)C1
IC50 [1]: 44.7 nM | IC50 [2]: 6.17 nM

Nc1ccc(-c2nc(N3CCOCC3)nc(N3CCN(C(=O)c4cc(Cc5n[nH]c(=O)c6ccccc56)ccc4F)CC3)n2)c(F)c1
IC50 [1]: 708 nM | IC50 [2]: 0.724 nM

O=C(c1cc(Cc2n[nH]c(=O)c3ccccc23)ccc1F)N1CCN(c2nc(-c3ccc4[nH]ccc4c3)nc(N3CCOCC3)n2)CC1
IC50 [1]: 692 nM | IC50 [2]: 0.692 nM

Nc1ncc(-c2nc3c(c(N4CCOCC4)n2)CCN(C(=O)c2cc(Cc4n[nH]c(=O)c5ccccc45)ccc2F)C3)cn1
inhibition (MDA-MB-468 [3]): Active | inhibition in vivo at 50 mg/kg (MDA-MB-468 [4]): 52.7% | Activity (MDA-MB-468 [5]): 14.6% | IC50 [1]: 4.79 nM | inhibition (MDA-MB-468 [6]): Active | inhibition (MDA-MB-468 [7]): Active | Activity (MDA-MB-468 [8]): Active | IC50 (MDA-MB-468 [9]): 2570 nM | Activity (MDA-MB-468 [10]): 1.15% | IC50 [2]: 2.57 nM | IC50 (HCC1937): 3470 nM | IC50 (MDA-MB-231): 3550 nM | Activity [11]: Non-Toxic | Activity (MDA-MB-468 [12]): Active | viability at 1 µM (MDA-MB-468 [13]): 65.9% | inhibition (MDA-MB-468 [14]): Active | Activity (MDA-MB-468 [15]): 19.4% | inhibition (MDA-MB-468 [16]): Active | Activity (MDA-MB-468 [17]): Active | inhibition (MDA-MB-468 [18]): Active | IC50 (HCT-116): 1580 nM

Nc1ccc(-c2nc(N3CCOCC3)nc(N3CCN(C(=O)c4cc(Cc5n[nH]c(=O)c6ccccc56)ccc4F)CC3)n2)cc1F
IC50 [1]: 562 nM | IC50 [2]: 0.832 nM

Nc1ccc(-c2nc(N3CCOCC3)nc(N3CCN(C(=O)c4cc(Cc5n[nH]c(=O)c6ccccc56)ccc4F)CC3)n2)cc1
IC50 [1]: 331 nM | IC50 [2]: 1.17 nM

Nc1cc(-c2nc(N3CCOCC3)nc(N3CCN(C(=O)c4cc(Cc5n[nH]c(=O)c6ccccc56)ccc4F)CC3)n2)ccc1F
IC50 [1]: 2290 nM | IC50 [2]: 1.1 nM

Nc1cc(C(F)(F)F)c(-c2nc(N3CCOCC3)nc(N3CCN(C(=O)c4cc(Cc5n[nH]c(=O)c6ccccc56)ccc4F)CC3)n2)cn1
IC50 [1]: 170 nM | IC50 [2]: 9.55 nM

Nc1ncc(-c2nc(N3CCOCC3)nc(N3CCN(C(=O)c4cc(Cc5n[nH]c(=O)c6ccccc56)ccc4F)CC3)n2)cn1
IC50 [1]: 91.2 nM | IC50 [2]: 0.832 nM | Ratio IC50 (Homo sapiens): 120

— ChEMBL document CHEMBL4376860, “Discovery of Novel Dual Poly(ADP-ribose)polymerase and Phosphoinositide 3-Kinase Inhibitors as a Promising Strategy for Cancer Therapy” (J Med Chem, 2020)
